This is an account of results in ChEMBL document CHEMBL1138762, “Novel cyclooxygenase-1 inhibitors discovered using affinity fingerprints” (J Med Chem, 2004).

The target in assay [1] is T1, Prostaglandin G/H synthase 1 (Ovis aries) (UniProt P05979).
T1 sequence (whole entry): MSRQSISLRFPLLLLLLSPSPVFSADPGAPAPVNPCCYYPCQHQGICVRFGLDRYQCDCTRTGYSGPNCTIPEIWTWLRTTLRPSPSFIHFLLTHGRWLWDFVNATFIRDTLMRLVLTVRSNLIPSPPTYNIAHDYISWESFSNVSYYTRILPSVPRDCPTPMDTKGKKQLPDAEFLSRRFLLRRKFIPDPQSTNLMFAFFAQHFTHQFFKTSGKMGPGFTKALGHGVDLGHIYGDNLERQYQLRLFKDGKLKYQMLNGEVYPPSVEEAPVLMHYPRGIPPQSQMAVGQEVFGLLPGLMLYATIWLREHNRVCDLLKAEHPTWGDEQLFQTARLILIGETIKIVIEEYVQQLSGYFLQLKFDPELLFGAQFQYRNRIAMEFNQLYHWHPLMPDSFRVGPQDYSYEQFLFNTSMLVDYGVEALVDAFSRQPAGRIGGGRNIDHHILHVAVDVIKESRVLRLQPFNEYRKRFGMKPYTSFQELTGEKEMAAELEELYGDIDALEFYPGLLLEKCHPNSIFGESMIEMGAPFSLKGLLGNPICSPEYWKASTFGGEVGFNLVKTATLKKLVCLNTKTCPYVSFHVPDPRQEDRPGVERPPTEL
In words: In vitro inhibitory activity against ovine cyclooxygenase-1 (COX-1) at 200 uM; Inactive.

Assay [2] has as its target T2, Prostaglandin G/H synthase 1 (Ovis aries, UniProt P05979).
T2 sequence (P05979 whole entry): T1 sequence (whole entry)
The experiment in a line: In vitro inhibitory activity against ovine cyclooxygenase-1 (COX-1). The gist of the method: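 Ovine COX-1 (0.17 unit/μL final) with heme (1 μM final) in Tris-HCl pH 8 buffer, preincubated with compound 10 min at room temperature. Started with saturating TMPD, then arachidonic acid to 10 μM, 5 min at room temperature. Absorbance increase at 590 nm. Half-log steps over −log[M] 9.0–3.5, DMSO 3% final. IC50 from nonlinear Hill fit, mean ± SEM of 2–5 determinations.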

The target of assay [3] is T1, Prostaglandin G/H synthase 1 (Ovis aries). Conditions: 200 uM.

Some results are limits rather than exact numbers.

For `CCCCC1C(=O)N(c2ccccc2)N(c2ccccc2)C1=O`, in assay [1], the inhibition is under 50%.
Still for that read-out and setting: next, `COc1ccc2c(c1)c(CC(=O)O)c(C)n2C(=O)c1ccc(Cl)cc1`: under 50%; `O=C(O)c1cc(-c2ccc(F)cc2F)ccc1O`: under 50%.
With `COc1ccc2cc([C@H](C)C(=O)O)ccc2c1`, the inhibition in assay [1] is under 50%.
As to `O=C(c1ccccc1)c1ccc(O)c(C(=O)c2ccccc2)c1O`, the IC50 in assay [2] was found to be 6 µM.
For `CCc1cccc2c3c([nH]c12)C(CC)(CC(=O)O)OCC3` (configuration not stated), in assay [1], the inhibition was under 50%.
In turn, `CC(C)Cc1ccc(C(C)C(=O)O)cc1` (configuration not stated) came in with an inhibition in assay [1] of under 50%.
`COc1c(O)ccc2c1oc1ccccc12` showed an IC50 in assay [2] of 29 µM.
`Cc1cc(NC(=O)C2=C(O)c3ccccc3S(=O)(=O)N2C)no1` yielded an inhibition in assay [1] of under 50%.
As to `O=C(O)Cc1ccccc1Nc1c(Cl)cccc1Cl`, the inhibition in assay [3] was under 50%.
Consider `O=C(Nc1ccccc1O)c1ccccc1Cl`, for which the IC50 in assay [2] worked out at 69 µM.
`CC(C(=O)O)c1ccc(N2CC=CC2)c(Cl)c1` (configuration not stated) registered an inhibition in assay [1] of under 50%.
As for `COc1ccc2c(c1)c(CC(=O)OCC(=O)O)c(C)n2C(=O)c1ccc(Cl)cc1`, in assay [1], the inhibition was under 50%.
`CC(C(=O)O)c1cccc(C(=O)c2ccccc2)c1` (configuration not stated) returned an inhibition in assay [1] of under 50%.
The same measure, in the same setting: next, `CN1C(C(=O)Nc2ccccn2)=C(O)c2ccccc2S1(=O)=O`: under 50%; `COc1ccc2cc(CC(=O)O)ccc2c1`: under 50%.
The same measure, in the same setting: next, `CC(C(=O)O)c1ccc(N2Cc3ccccc3C2=O)cc1` (configuration not stated): under 50%.

As a reminder, the inhibition is the relative decrease from the control value, in per cent. High values mean a response far below the control, low ones a response near the control. For orientation: IC50 means the midpoint of a concentration-inhibition curve. Higher therefore signals lower potency.
